Assay [1] addresses Sodium-dependent noradrenaline transporter (Homo sapiens, UniProt P23975). Nature of the assay: Displacement of [125I]methyl 3-(4-iodophenyl)-8-methyl-8-aza-bicyclo[3.2.1]octane-2-carboxylate from human recombinant NET expressed in african green monkey COS1 cells by liquid scintillation counting. In kind it is cell-based, COS-1. In a few lines:
(§1)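 Membranes from COS-1 cells stably expressing cloned human transporter; cells scraped, homogenized in ice-cold 150 mM NaCl/50 mM Tris/20 mM EDTA, pelleted at 12,000g, resuspended in PBSCM, stored at -80 °C. Filtered on PEI-presoaked GF/B filters, washed thrice with ice-cold water.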
A general note: In a radioligand displacement assay an active substance lowers the binding of a labelled ligand.

Assay [2] deals with Sodium-dependent dopamine transporter (Homo sapiens, UniProt Q01959). The experiment in a line: Displacement of [125I]methyl 3-(4-iodophenyl)-8-methyl-8-aza-bicyclo[3.2.1]octane-2-carboxylate from human recombinant DAT expressed in african green monkey COS1 cells by liquid scintillation counting. The assay is classed as cell-based, COS-1. The procedure, abridged: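 Membranes from COS-1 cells stably expressing cloned human transporter; cells scraped, homogenized in ice-cold 150 mM NaCl/50 mM Tris/20 mM EDTA, pelleted at 12,000g, resuspended in PBSCM, stored at -80 °C. 5 µg protein/well incubated with test drug and 0.1–0.25 nM 125I-radioligand for 1 h at 20 °C. Filtered on PEI-presoaked GF/B filters, washed thrice with ice-cold water.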
Chain of Sodium-dependent dopamine transporter (Q01959 whole entry): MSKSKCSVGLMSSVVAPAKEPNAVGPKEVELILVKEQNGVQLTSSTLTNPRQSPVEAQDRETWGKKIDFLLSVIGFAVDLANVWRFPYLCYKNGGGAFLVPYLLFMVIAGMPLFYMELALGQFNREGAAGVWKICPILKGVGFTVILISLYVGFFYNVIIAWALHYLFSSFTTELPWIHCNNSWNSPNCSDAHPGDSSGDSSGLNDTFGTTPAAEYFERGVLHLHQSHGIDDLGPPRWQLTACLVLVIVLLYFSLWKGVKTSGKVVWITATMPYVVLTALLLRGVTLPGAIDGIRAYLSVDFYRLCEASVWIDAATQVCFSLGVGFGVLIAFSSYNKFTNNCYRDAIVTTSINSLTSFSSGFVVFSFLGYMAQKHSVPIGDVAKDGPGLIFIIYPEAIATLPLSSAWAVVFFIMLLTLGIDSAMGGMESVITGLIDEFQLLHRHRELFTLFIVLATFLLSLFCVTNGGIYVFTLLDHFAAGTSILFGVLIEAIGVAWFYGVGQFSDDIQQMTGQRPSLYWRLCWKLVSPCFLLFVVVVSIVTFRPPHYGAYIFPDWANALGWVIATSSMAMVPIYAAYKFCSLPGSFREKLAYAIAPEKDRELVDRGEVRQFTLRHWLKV

Assay [3] is filed under the species Homo sapiens. The experiment in a line: Selectivity ratio of Ki for human NET to Ki for human DAT.
For assay [4], the target named is Sodium-dependent serotonin transporter (Homo sapiens, UniProt P31645). Nature of the assay: Displacement of [125I]methyl 3-(4-iodophenyl)-8-methyl-8-aza-bicyclo[3.2.1]octane-2-carboxylate from human recombinant SERT expressed in african green monkey COS1 cells by liquid scintillation counting. In kind it is cell-based, COS-1. The procedure, abridged:
as §1

Assay [5] is filed under the species Homo sapiens. The experiment in a line: Selectivity ratio of Ki for human SERT to Ki for human DAT.

Chain of Sodium-dependent noradrenaline transporter (P23975 whole entry): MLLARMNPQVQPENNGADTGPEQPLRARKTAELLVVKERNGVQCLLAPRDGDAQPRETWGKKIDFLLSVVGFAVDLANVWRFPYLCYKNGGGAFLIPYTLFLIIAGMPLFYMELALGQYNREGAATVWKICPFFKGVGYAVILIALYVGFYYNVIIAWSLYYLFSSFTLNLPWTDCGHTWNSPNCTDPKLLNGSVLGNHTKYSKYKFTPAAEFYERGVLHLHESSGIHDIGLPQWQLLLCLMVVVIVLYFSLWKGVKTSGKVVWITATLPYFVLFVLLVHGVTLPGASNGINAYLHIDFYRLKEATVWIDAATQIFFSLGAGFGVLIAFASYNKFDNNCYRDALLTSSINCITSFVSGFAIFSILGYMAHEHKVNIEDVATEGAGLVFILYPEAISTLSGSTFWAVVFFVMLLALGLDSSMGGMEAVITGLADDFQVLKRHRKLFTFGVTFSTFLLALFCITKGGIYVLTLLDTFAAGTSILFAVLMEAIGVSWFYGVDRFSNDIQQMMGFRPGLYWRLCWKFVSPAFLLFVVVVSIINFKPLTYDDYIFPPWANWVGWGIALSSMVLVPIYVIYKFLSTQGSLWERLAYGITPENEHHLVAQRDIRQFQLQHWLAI
Chain of Sodium-dependent serotonin transporter (P31645 whole entry): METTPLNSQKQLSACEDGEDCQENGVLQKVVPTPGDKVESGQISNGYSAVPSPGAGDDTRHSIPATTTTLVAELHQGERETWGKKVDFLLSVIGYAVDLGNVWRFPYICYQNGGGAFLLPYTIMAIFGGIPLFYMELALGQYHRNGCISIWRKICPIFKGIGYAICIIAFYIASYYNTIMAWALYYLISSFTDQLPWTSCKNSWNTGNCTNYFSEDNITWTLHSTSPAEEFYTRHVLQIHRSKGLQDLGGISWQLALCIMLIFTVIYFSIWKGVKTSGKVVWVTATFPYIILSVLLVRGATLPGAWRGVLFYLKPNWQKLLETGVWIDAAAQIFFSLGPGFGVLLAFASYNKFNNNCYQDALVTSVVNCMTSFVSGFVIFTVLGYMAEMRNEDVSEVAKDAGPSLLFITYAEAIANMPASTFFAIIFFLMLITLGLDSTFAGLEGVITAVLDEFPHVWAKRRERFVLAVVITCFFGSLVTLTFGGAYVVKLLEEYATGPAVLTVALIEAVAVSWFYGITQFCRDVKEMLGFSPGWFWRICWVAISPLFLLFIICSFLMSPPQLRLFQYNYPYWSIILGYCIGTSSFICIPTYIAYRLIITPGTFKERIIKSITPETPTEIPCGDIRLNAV

For orientation: Ki means a measure of affinity in units of concentration, obtained from inhibition or displacement. For the compound `CN1C2CCC1[C@@H](C(=O)NCc1ccc(CCNC(=O)[C@H]3C4CCC(C[C@@H]3c3ccc(Cl)cc3)N4C)cc1)[C@@H](c1ccc(Cl)cc1)C2` (stereo partly specified), the Ki in assay [1] was found to be 100 nM; in assay [2], 20 nM; in assay [4], 65 nM. For the same compound, the results for the Ratio Ki in the assay listed under Homo sapiens [3] and in the assay filed under Homo sapiens [5] were 5.2 and 3.3, respectively.

Regarding `CN1C2CCC1[C@@H](C(=O)Nc1ccc(CNC(=O)[C@H]3C4CCC(C[C@@H]3c3ccc(-c5ccsc5)cc3)N4C)cc1)[C@@H](c1ccc(-c3ccsc3)cc1)C2` (stereo partly specified), the inhibition constant Ki in assay [1] came out at 2700 nM; in assay [2], 800 nM; in assay [4] it was 730 nM. Besides, the Ratio Ki in the assay filed under Homo sapiens [3] worked out at 3.4; in the assay filed under Homo sapiens [5], 0.92.

Take `CN1C2CCC1[C@@H](C(=O)Nc1ccc(CNC(=O)[C@H]3C4CCC(C[C@@H]3c3ccc(Cl)cc3)N4C)cc1)[C@@H](c1ccc(Cl)cc1)C2` (stereo partly specified): the results for the Ki in assay [1], in assay [2] and in assay [4] were 810 nM, 21 nM and 1500 nM, respectively. The Ratio Ki in the assay listed under Homo sapiens [3] was 39; in the assay listed under Homo sapiens [5], 74.

Turning to `CN1C2CCC1[C@@H](C(=O)NCc1ccc(CNC(=O)[C@H]3C4CCC(C[C@@H]3c3ccc(-c5ccsc5)cc3)N4C)cc1)[C@@H](c1ccc(-c3ccsc3)cc1)C2`, the inhibitory constant (Ki) amounted to 620 nM in assay [1], 93 nM in assay [2] and 160 nM in assay [4]. The Ratio Ki in the assay filed under Homo sapiens [3] turned out to be 6.7; in the assay filed under Homo sapiens [5] it was 1.7.

Consider `CN1C2CCC1[C@@H](C(=O)NCCC1CCN(C(=O)[C@H]3C4CCC(C[C@@H]3c3ccc(Cl)cc3)N4C)CC1)[C@@H](c1ccc(Cl)cc1)C2` (stereo partly specified), for which the inhibition constant (Ki) turned out to be 440 nM in assay [1], 180 nM in assay [2] and 2500 nM in assay [4]. Also, the Ratio Ki in the assay filed under Homo sapiens [3] was determined as 2.5; in the assay filed under Homo sapiens [5] it was 14.

As to `CN1C2CCC1[C@@H](C(=O)NCc1ccc(CCNC(=O)[C@H]3C4CCC(C[C@@H]3c3ccc(-c5ccsc5)cc3)N4C)cc1)[C@@H](c1ccc(-c3ccsc3)cc1)C2` (stereo partly specified), the Ki in assay [1] is 1300 nM; in assay [2] it was 160 nM; in assay [4], 62 nM. For the same compound, the Ratio Ki in the assay filed under Homo sapiens [3] came out at 8.2; in the assay listed under Homo sapiens [5] it was 0.38.

As to `CN1C2CCC1[C@@H](C(=O)NCc1cccc(CNC(=O)[C@H]3C4CCC(C[C@@H]3c3ccc(-c5ccsc5)cc3)N4C)c1)[C@@H](c1ccc(-c3ccsc3)cc1)C2`, the Ki worked out at 1200 nM in assay [1], 230 nM in assay [2] and 860 nM in assay [4]. Besides, the Ratio Ki was 5.1 in the assay filed under Homo sapiens [3] and 3.7 in the assay filed under Homo sapiens [5].

In the case of `CN1C2CCC1[C@@H](C(=O)Nc1ccc(CCNC(=O)[C@H]3C4CCC(C[C@@H]3c3ccc(Cl)cc3)N4C)cc1)[C@@H](c1ccc(Cl)cc1)C2` (stereo partly specified), the inhibition constant Ki in assay [1] came out at 180 nM; in assay [2] it was 6.6 nM; in assay [4] it was 2600 nM. The Ratio Ki turned out to be 27 in the assay filed under Homo sapiens [3] and 390 in the assay listed under Homo sapiens [5].

As for `CN1C2CCC1[C@@H](C(=O)Nc1ccc(NC(=O)[C@H]3C4CCC(C[C@@H]3c3ccc(-c5ccsc5)cc3)N4C)cc1)[C@@H](c1ccc(-c3ccsc3)cc1)C2`, the values for the Ki in assay [1], in assay [2] and in assay [4] were 1900 nM, 210 nM and 270 nM, respectively. Besides, the Ratio Ki worked out at 9.4 in the assay filed under Homo sapiens [3] and 1.3 in the assay filed under Homo sapiens [5].

Take `CN1C2CCC1[C@@H](C(=O)Nc1ccc(NC(=O)[C@H]3C4CCC(C[C@@H]3c3ccc(Cl)cc3)N4C)cc1)[C@@H](c1ccc(Cl)cc1)C2`: the inhibition constant (Ki) in assay [1] came out at 5400 nM; in assay [2], 690 nM; in assay [4], 3200 nM. The results for the Ratio Ki in the assay filed under Homo sapiens [3] and in the assay filed under Homo sapiens [5] were 7.8 and 4.6, respectively.

For the compound `CN1C2CCC1[C@@H](C(=O)OCc1cn(CCCCCCCOC(=O)[C@H]3C4CCC(C[C@@H]3c3ccc(Cl)cc3)N4C)nn1)[C@@H](c1ccc(Cl)cc1)C2` (stereo partly specified), the results for the Ki in assay [1], in assay [2] and in assay [4] were 20 nM, 3.9 nM and 3.5 nM, respectively. Also, the Ratio Ki amounted to 5.1 in the assay listed under Homo sapiens [3] and 0.89 in the assay listed under Homo sapiens [5].

Take `COC(=O)[C@@H]1C2CCC(C[C@@H]1c1ccc(I)cc1)N2C` (stereo partly specified): the Ki was 19 nM in assay [1], 3.9 nM in assay [2] and 4.2 nM in assay [4]. Also, the Ratio Ki was found to be 4.9 in the assay filed under Homo sapiens [3] and 1.1 in the assay listed under Homo sapiens [5].

Consider `CN1C2CCC1[C@@H](C(=O)OCCCCCn1ccnn1)[C@@H](c1ccc(Cl)cc1)C2` (stereo partly specified), for which the Ki was found to be 380 nM in assay [1], 5.5 nM in assay [2] and 20 nM in assay [4]. Further, the Ratio Ki in the assay filed under Homo sapiens [3] stood at 69; in the assay filed under Homo sapiens [5], 3.6.

For the compound `CN1C2CCC1[C@@H](C(=O)NCCCCCCNC(=O)[C@H]1C3CCC(C[C@@H]1c1ccc(-c4ccsc4)cc1)N3C)[C@@H](c1ccc(-c3ccsc3)cc1)C2`, the inhibition constant Ki in assay [1] was 2200 nM; in assay [2], 540 nM; in assay [4] it was 2100 nM. Besides, the Ratio Ki in the assay filed under Homo sapiens [3] and in the assay listed under Homo sapiens [5] was 4 throughout.

For `CN1C2CCC1[C@@H](C(=O)N[C@H]1CC[C@H](NC(=O)[C@H]3C4CCC(C[C@@H]3c3ccc(-c5ccsc5)cc3)N4C)CC1)[C@@H](c1ccc(-c3ccsc3)cc1)C2`, the Ki in assay [1] worked out at 5000 nM; in assay [2] it was 1300 nM; in assay [4], 810 nM. Besides, the Ratio Ki was 3.8 in the assay filed under Homo sapiens [3] and 0.62 in the assay listed under Homo sapiens [5].

Regarding `CN1C2CCC1[C@@H](C(=O)OCc1cn(CCCCCCOC(=O)[C@H]3C4CCC(C[C@@H]3c3ccc(Cl)cc3)N4C)nn1)[C@@H](c1ccc(Cl)cc1)C2` (stereo partly specified), the inhibition constant (Ki) in assay [1] is 8.5 nM; in assay [2] it was 1 nM; in assay [4], 0.86 nM. Moreover, the Ratio Ki in the assay filed under Homo sapiens [3] was 8.5; in the assay listed under Homo sapiens [5], 0.86.

As to `CN1C2CCC1[C@@H](C(=O)OCc1cn(CCOC(=O)[C@H]3C4CCC(C[C@@H]3c3ccc(Cl)cc3)N4C)nn1)[C@@H](c1ccc(Cl)cc1)C2` (stereo partly specified), the Ki in assay [1] came to 120 nM; in assay [2], 16 nM; in assay [4], 27 nM. Moreover, the Ratio Ki was 7.3 in the assay listed under Homo sapiens [3] and 1.6 in the assay filed under Homo sapiens [5].

`COC(=O)[C@@H]1C2CCC(C[C@@H]1c1ccc(Cl)cc1)N2C` (stereo partly specified): the Ki in assay [2] was found to be 2.7 nM.

As for `CN1C2CCC1[C@@H](C(=O)NCCCCCCCCNC(=O)[C@H]1C3CCC(C[C@@H]1c1ccc(-c4ccsc4)cc1)N3C)[C@@H](c1ccc(-c3ccsc3)cc1)C2`, the inhibition constant (Ki) stood at 1700 nM in assay [1], 690 nM in assay [2] and 470 nM in assay [4]. In addition, the Ratio Ki in the assay listed under Homo sapiens [3] came out at 2.4; in the assay filed under Homo sapiens [5], 0.68.

In the case of `CN1C2CCC1[C@@H](C(=O)N[C@H]1CC[C@H](NC(=O)[C@H]3C4CCC(C[C@@H]3c3ccc(Cl)cc3)N4C)CC1)[C@@H](c1ccc(Cl)cc1)C2`, the inhibition constant Ki in assay [1] came out at 4900 nM; in assay [2] it was 890 nM; in assay [4], 4000 nM. Further, the Ratio Ki in the assay listed under Homo sapiens [3] was found to be 5.5; in the assay filed under Homo sapiens [5], 4.6.

For the compound `CN1C2CCC1[C@@H](C(=O)Nc1ccc(CCNC(=O)[C@H]3C4CCC(C[C@@H]3c3ccc(-c5ccsc5)cc3)N4C)cc1)[C@@H](c1ccc(-c3ccsc3)cc1)C2` (stereo partly specified), the results for the inhibitory constant (Ki) in assay [1], in assay [2] and in assay [4] were 3300 nM, 710 nM and 340 nM, respectively. In addition, the Ratio Ki in the assay filed under Homo sapiens [3] was 4.6; in the assay filed under Homo sapiens [5] it was 0.48.

Consider `COC(=O)[C@@H]1C2CCC(C[C@@H]1c1ccc(-c3ccsc3)cc1)N2C` (stereo partly specified), for which the results for the Ki in assay [1], in assay [2] and in assay [4] were 26 nM, 2.5 nM and 0.58 nM, respectively. Besides, the Ratio Ki in the assay listed under Homo sapiens [3] is 10; in the assay filed under Homo sapiens [5], 0.24.

As to `CN1C2CCC1[C@@H](C(=O)NCCCCCCCCCCNC(=O)[C@H]1C3CCC(C[C@@H]1c1ccc(-c4ccsc4)cc1)N3C)[C@@H](c1ccc(-c3ccsc3)cc1)C2`, the results for the Ki in assay [1], in assay [2] and in assay [4] were 1500 nM, 350 nM and 250 nM, respectively. Besides, the Ratio Ki worked out at 4.4 in the assay listed under Homo sapiens [3] and 0.72 in the assay listed under Homo sapiens [5].
